The values below come from PubChem BioAssay AID588732 (Vanderbilt Specialized Chemistry Center, 2011).

The test has as its target Metabotropic glutamate receptor 8 (Rattus norvegicus) (UniProt P70579). In words: rat mGlu8 allosteric modulation, glutamate curve shift, profiling panel, selectivity assay for mGlu5 PAM project, thallium flux, HEK/GIRK cells (AID 588732). The note with it: glutamate CRC shift, at 10 µM; for Emax: measured here: glutamate max response with compound. The method in brief: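 Material: Rat mGlu8 HEK/GIRK cells | Reagent: Glutamate concentration series | Compound dosing: Single 10 µM final test compound, pre-added before glutamate | Signal: FluoZin2 thallium-flux slope | Read-out: Glutamate EC50 fold shift and %Emax, four-parameter logistic fit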

By Emax is commonly meant the greatest response seen or fitted, relative to the assay's reference.

Active and inactive are the calls of the source.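 How the source made its calls: active means compound shifting glutamate potency twofold either way, or pushing peak response under 75% or over a set limit; inactive means the rest.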

Metabotropic glutamate receptor 8 (Rattus norvegicus), sequence (P70579 whole entry, looked up): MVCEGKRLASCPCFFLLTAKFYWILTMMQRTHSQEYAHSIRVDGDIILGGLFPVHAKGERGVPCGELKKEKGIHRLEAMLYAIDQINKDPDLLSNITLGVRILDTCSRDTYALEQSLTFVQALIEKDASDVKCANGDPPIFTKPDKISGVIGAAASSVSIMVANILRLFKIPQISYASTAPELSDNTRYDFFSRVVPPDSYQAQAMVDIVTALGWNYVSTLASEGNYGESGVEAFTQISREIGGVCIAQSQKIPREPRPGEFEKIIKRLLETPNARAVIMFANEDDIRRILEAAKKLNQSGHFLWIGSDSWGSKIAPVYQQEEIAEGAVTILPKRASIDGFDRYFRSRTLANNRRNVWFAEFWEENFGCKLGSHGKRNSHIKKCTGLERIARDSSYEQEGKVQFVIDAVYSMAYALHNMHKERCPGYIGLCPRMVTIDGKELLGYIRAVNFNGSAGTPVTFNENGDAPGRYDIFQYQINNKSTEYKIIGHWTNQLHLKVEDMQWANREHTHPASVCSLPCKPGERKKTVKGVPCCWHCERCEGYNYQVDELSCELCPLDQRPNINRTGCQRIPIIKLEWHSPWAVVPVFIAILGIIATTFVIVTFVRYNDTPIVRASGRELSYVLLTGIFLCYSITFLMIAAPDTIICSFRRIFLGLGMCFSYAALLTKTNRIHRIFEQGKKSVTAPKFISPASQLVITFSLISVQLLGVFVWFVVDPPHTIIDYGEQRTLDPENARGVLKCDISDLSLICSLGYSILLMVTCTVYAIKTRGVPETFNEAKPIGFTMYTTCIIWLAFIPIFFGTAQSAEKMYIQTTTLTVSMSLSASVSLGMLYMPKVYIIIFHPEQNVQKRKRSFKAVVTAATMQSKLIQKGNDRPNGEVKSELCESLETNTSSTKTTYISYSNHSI

For `CC1(NC(=O)c2ccc(C#Cc3cccc(F)c3)cn2)COC1`, the fold shift is 1.1 (inactive) and the Emax was 92%.

With `C[C@@H](NC(=O)c1ccc(C#Cc2cccc(F)c2)cn1)C(C)(C)O`, the fold shift was 1.36 (inactive) and the Emax stood at 89%.
